Experimental data as given in PMC6931074 (Journal of Pharmaceutical Analysis, 2018).
Read-outs that look alike come from different tables or passages of the source.

Assays:
[1] = assay type: physicochemical
In short: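 Test compound stock (0.75 mg/mL in N,N-dimethylformamide) was diluted to 150 μg/mL in phosphate buffers (pH 1.85–10.97, set at 25 °C). Solutions in glass tubes were held in a thermostat bath at 25, 37, 60, 80 or 100 °C. Aliquots were taken at 0–24 h, ice-quenched, diluted tenfold in methanol, filtered (0.22 µm) and run by C18 RP-HPLC (UV 396 nm). Half-life = ln2/k; activation parameters came from Arrhenius relationship.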

Influence of oxidation = assay type: physicochemical; settings: H2O2 3%, 10% and 30%
In short: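 Test compound solutions (150 μg/mL) containing 3%, 10% or 30% H₂O₂ were incubated at 25 °C. Samples taken at 0, 2, 5, 10, 20 and 30 min were ice-quenched, diluted tenfold with methanol, filtered (0.22 µm) and quantified by isocratic C18 RP-HPLC (UV 396 nm). Rate constants were derived from plots of ln(Ct/C0) against time.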

Influence of irradiation = assay type: physicochemical; settings: solution under indirect daylight at room temperature, after 15 min
In short: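 A 150 μg/mL test compound solution was exposed to daylight at 25 °C, alongside a light-shielded control. Content was measured by C18 RP-HPLC using acetonitrile–phosphate buffer (35:65, pH 6.5) at 1 mL/min, 30 °C, with UV detection at 396 nm.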

[2] = cited from earlier work

pH of maximum stability ([1]; 25 °C, pH 1.85 to 10.97): ~10.97
half-life at 150 μg/mL ([1]; aqueous phosphate buffer, pH 1.85, half-time (t1/2), pH 1.85, 25 °C): 43.3 h
half-life at 150 μg/mL ([1]; aqueous phosphate buffer, pH 1.85, half-time (t1/2), pH 1.85, 37 °C): 33.6 h
half-life at 150 μg/mL ([1]; aqueous phosphate buffer, pH 1.85, half-time (t1/2), pH 1.85, 60 °C): 29.6 h
half-life at 150 μg/mL ([1]; aqueous phosphate buffer, pH 1.85, half-time (t1/2), pH 1.85, 80 °C): 24.6 h
half-life at 150 μg/mL ([1]; aqueous phosphate buffer, pH 1.85, half-time (t1/2), pH 1.85, 100 °C): 10.6 h
half-life at 150 μg/mL ([1]; aqueous phosphate buffer, pH 3.13, half-time (t1/2), pH 3.13, 25 °C): 43.6 h
half-life at 150 μg/mL ([1]; aqueous phosphate buffer, pH 3.13, half-time (t1/2), pH 3.13, 37 °C): 35.7 h
half-life at 150 μg/mL ([1]; aqueous phosphate buffer, pH 3.13, half-time (t1/2), pH 3.13, 60 °C): 33.6 h
half-life at 150 μg/mL ([1]; aqueous phosphate buffer, pH 3.13, half-time (t1/2), pH 3.13, 80 °C): 23.3 h
half-life at 150 μg/mL ([1]; aqueous phosphate buffer, pH 3.13, half-time (t1/2), pH 3.13, 100 °C): 11.1 h
half-life at 150 μg/mL ([1]; aqueous phosphate buffer, pH 5, half-time (t1/2), pH 5.00, 25 °C): 116 h
half-life at 150 μg/mL ([1]; aqueous phosphate buffer, pH 5, half-time (t1/2), pH 5.00, 37 °C): 60.3 h
half-life at 150 μg/mL ([1]; aqueous phosphate buffer, pH 5, half-time (t1/2), pH 5.00, 60 °C): 36.3 h
half-life at 150 μg/mL ([1]; aqueous phosphate buffer, pH 5, half-time (t1/2), pH 5.00, 80 °C): 22.9 h
half-life at 150 μg/mL ([1]; aqueous phosphate buffer, pH 5, half-time (t1/2), pH 5.00, 100 °C): 9.67 h
△H^‡ (enthalpy of activation) ([1]; pH 1.85): 2.806 kcal/mol
△S^‡ (entropy of activation) ([1]; pH 1.85): −647.95 J/K/mol
Rate constant (k) ([1]; pH 1.85, 25 °C): 0.0160 h⁻¹
Rate constant (k) ([1]; pH 1.85, 37 °C): 0.0206 h⁻¹
Rate constant (k) ([1]; pH 1.85, 60 °C): 0.0234 h⁻¹
Rate constant (k) ([1]; pH 1.85, 80 °C): 0.0282 h⁻¹
Rate constant (k) ([1]; pH 1.85, 100 °C): 0.0655 h⁻¹
Ea (activation energy) ([1]; pH 1.85, Arrhenius plot 25–100 °C): 3.468 kcal/mol
△H^‡ (enthalpy of activation) ([1]; pH 3.13): 2.885 kcal/mol
△S^‡ (entropy of activation) ([1]; pH 3.13): −646.94 J/K/mol
Rate constant (k) ([1]; pH 3.13, 25 °C): 0.0159 h⁻¹
Rate constant (k) ([1]; pH 3.13, 37 °C): 0.0194 h⁻¹
Rate constant (k) ([1]; pH 3.13, 60 °C): 0.0206 h⁻¹
Rate constant (k) ([1]; pH 3.13, 80 °C): 0.0297 h⁻¹
Rate constant (k) ([1]; pH 3.13, 100 °C): 0.0627 h⁻¹
Ea (activation energy) ([1]; pH 3.13, Arrhenius plot 25–100 °C): 3.549 kcal/mol
△H^‡ (enthalpy of activation) ([1]; pH 5.00): 6.03 kcal/mol
△S^‡ (entropy of activation) ([1]; pH 5.00): −607.24 J/K/mol
Rate constant (k) ([1]; pH 5.00, 25 °C): 0.0060 h⁻¹
Rate constant (k) ([1]; pH 5.00, 37 °C): 0.0115 h⁻¹
Rate constant (k) ([1]; pH 5.00, 60 °C): 0.0191 h⁻¹
Rate constant (k) ([1]; pH 5.00, 80 °C): 0.0302 h⁻¹
Rate constant (k) ([1]; pH 5.00, 100 °C): 0.0717 h⁻¹
Ea (activation energy) ([1]; pH 5.00, Arrhenius plot 25–100 °C): 6.692 kcal/mol
△H^‡ (enthalpy of activation) ([1]; pH 7.10): 6.217 kcal/mol
△S^‡ (entropy of activation) ([1]; pH 7.10): −604.87 J/K/mol
Rate constant (k) ([1]; pH 7.10, 25 °C): 0.0043 h⁻¹
Rate constant (k) ([1]; pH 7.10, 37 °C): 0.0153 h⁻¹
Rate constant (k) ([1]; pH 7.10, 60 °C): 0.0195 h⁻¹
Rate constant (k) ([1]; pH 7.10, 80 °C): 0.0280 h⁻¹
Rate constant (k) ([1]; pH 7.10, 100 °C): 0.0695 h⁻¹
Ea (activation energy) ([1]; pH 7.10, Arrhenius plot 25–100 °C): 6.879 kcal/mol
△H^‡ (enthalpy of activation) ([1]; pH 9.08): 7.012 kcal/mol
△S^‡ (entropy of activation) ([1]; pH 9.08): −594.83 J/K/mol
Rate constant (k) ([1]; pH 9.08, 25 °C): 0.0033 h⁻¹
Rate constant (k) ([1]; pH 9.08, 37 °C): 0.0122 h⁻¹
Rate constant (k) ([1]; pH 9.08, 60 °C): 0.0194 h⁻¹
Rate constant (k) ([1]; pH 9.08, 80 °C): 0.0264 h⁻¹
Rate constant (k) ([1]; pH 9.08, 100 °C): 0.0690 h⁻¹
Ea (activation energy) ([1]; pH 9.08, Arrhenius plot 25–100 °C): 7.674 kcal/mol
△H^‡ (enthalpy of activation) ([1]; pH 10.97): 10.38 kcal/mol
△S^‡ (entropy of activation) ([1]; pH 10.97): −552.37 J/K/mol
Rate constant (k) ([1]; pH 10.97, 25 °C): 0.0016 h⁻¹
shelf-life (t0.9) ([1]; pH 10.97, 25 °C): 65.88
Rate constant (k) ([1]; pH 10.97, 37 °C): 0.0036 h⁻¹
shelf-life (t0.9) ([1]; pH 10.97, 37 °C): 29.28
Rate constant (k) ([1]; pH 10.97, 60 °C): 0.0140 h⁻¹
shelf-life (t0.9) ([1]; pH 10.97, 60 °C): 7.53
Rate constant (k) ([1]; pH 10.97, 80 °C): 0.0267 h⁻¹
shelf-life (t0.9) ([1]; pH 10.97, 80 °C): 3.95
Rate constant (k) ([1]; pH 10.97, 100 °C): 0.0724 h⁻¹
shelf-life (t0.9) ([1]; pH 10.97, 100 °C): 1.46
Ea (activation energy) ([1]; pH 10.97, Arrhenius plot 25–100 °C): 11.04 kcal/mol
half-life at 150 μg/mL ([1]; phosphate buffer, pH 7.1, half-time (t1/2), pH 7.10, 25 °C): 161 h
half-life at 150 μg/mL ([1]; phosphate buffer, pH 7.1, half-time (t1/2), pH 7.10, 37 °C): 45.3 h
half-life at 150 μg/mL ([1]; phosphate buffer, pH 7.1, half-time (t1/2), pH 7.10, 60 °C): 35.5 h
half-life at 150 μg/mL ([1]; phosphate buffer, pH 7.1, half-time (t1/2), pH 7.10, 80 °C): 24.8 h
half-life at 150 μg/mL ([1]; phosphate buffer, pH 7.1, half-time (t1/2), pH 7.10, 100 °C): 9.97 h
half-life at 150 μg/mL ([1]; phosphate buffer, pH 9.08, half-time (t1/2), pH 9.08, 25 °C): 210 h
half-life at 150 μg/mL ([1]; phosphate buffer, pH 9.08, half-time (t1/2), pH 9.08, 37 °C): 56.8 h
half-life at 150 μg/mL ([1]; phosphate buffer, pH 9.08, half-time (t1/2), pH 9.08, 60 °C): 35.7 h
half-life at 150 μg/mL ([1]; phosphate buffer, pH 9.08, half-time (t1/2), pH 9.08, 80 °C): 26.2 h
half-life at 150 μg/mL ([1]; phosphate buffer, pH 9.08, half-time (t1/2), pH 9.08, 100 °C): 10 h
half-life at 150 μg/mL ([1]; phosphate buffer, pH 10.97, half-time (t1/2), pH 10.97, 25 °C): 433 h
half-life at 150 μg/mL ([1]; phosphate buffer, pH 10.97, half-time (t1/2), pH 10.97, 37 °C): 192 h
half-life at 150 μg/mL ([1]; phosphate buffer, pH 10.97, half-time (t1/2), pH 10.97, 60 °C): 49.5 h
half-life at 150 μg/mL ([1]; phosphate buffer, pH 10.97, half-time (t1/2), pH 10.97, 80 °C): 26 h
half-life at 150 μg/mL ([1]; phosphate buffer, pH 10.97, half-time (t1/2), pH 10.97, 100 °C): 9.57 h
reaction order of degradation ([1]; plot of ln(Ct/C0) against time, all degradation conditions): first-order
stability under oxidation conditions (Influence of oxidation): extremely unstable
content of epalrestat relative to that protected from light (Influence of irradiation): a third
Structure (SMILES): CC(/C=C1\SC(=S)N(CC(=O)O)C1=O)=C\c1ccccc1 [epalrestat, 5-[(1Z,2E)− 2-methyl-3-phenylpropenylidene]-4-oxo-2-thioxo-3-thiazolidie acetic acid]
behaviour of epalrestat powder on exposure to light [2]: gradually fades in color and decomposes on exposure to light
